Measured values from publication PMC10959575 (Journal of the American Society for Mass Spectrometry, 2023).
Values belong to the compound of their own block, whether it stands above or below them.

Key:
α-syn [1] = target: T1, α-syn (Homo sapiens, UniProt P37840); assay: Native MS of α-syn/Cu2+/CLR01 solution, 1:1:3 molar ratio; assay type: binding
Procedure, shortened: (§1)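 Protein at 10–30 μM in 20 mM ammonium acetate, with ligand added to 10–50 μM. Electrosprayed at 1–2 kV on a 15T FT-ICR (capillary exit 100 V, deflector 200 V, funnel 90 V, skimmer 50 V). Spectra deconvolved. Percent binding calculated from intensities of unbound and ligand-bound peaks.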

[2] = target: α-syn/Cu^2+/CLR01 complex (Homo sapiens, UniProt P37840); assay: ECD top-down FT-ICR MS of the α-syn/Cu2+/CLR01 complex; assay type: binding
Procedure, shortened: (§2)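 ESI on a 15T FT-ICR instrument: spray 1–2 kV, capillary exit 100 V, deflector plate 200 V, funnel 90 V, skimmer 50 V. Complex ions isolated with a 5–20 m/z notch, then fragmented by ECD (bias 1 V, pulse 10–50 ms). Product spectra deconvoluted with S/N limit 2. c- and z-ions assigned at 5 ppm error, with ligand and metals as unlocalized modifications.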

α-syn/ Cu^2+ complex = α-syn/ Cu^2+ complex (Homo sapiens, UniProt P37840); assay: IM-MS of the α-syn/Cu2+ complex with and without CLR01; settings: 9+ charge state
Procedure, shortened: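 Copper-bound α-syn in 20 mM ammonium acetate, analysed with test compound at 1:3 molar ratio and without it. Mobility measured by quadrupole-IM-TOF: spray 1–2 kV, sampling cone 10–20 V, source offset 20 V. Data for each charge state extracted over the [M+nH]ⁿ⁺ peak.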

α-syn [3] = target: T1, α-syn; assay: IM-MS of α-syn with Mn2+ and CLR01
Procedure, shortened: (§3)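 IM-MS on a quadrupole-IM-time-of-flight instrument: spray 1–2 kV, sampling cone 10–20 V, source offset 20 V. Spectra taken over the full m/z range, with each charge state extracted over its [M+nH]ⁿ⁺ peak. Ligand at 5x molar concentration for wild-type protein; metal-bound protein with ligand at a 1:3 molar ratio.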

[4] = target: α-syn/Mn^2+/CLR01 complex (Homo sapiens, UniProt P37840); assay: ECD top-down FT-ICR MS of the α-syn/Mn2+/CLR01 complex; assay type: binding
Procedure, shortened: as §2

α-syn [5] = target: T1, α-syn; assay: Native MS of α-syn/Mn2+/CLR01 solution, 1:5:3 molar ratio; assay type: binding
Procedure, shortened: as §1

A30P α-syn [6] = target: T2, A30P α-syn (Homo sapiens, UniProt P37840, A30P); assay: ECD top-down FT-ICR MS, binding site location on A30P α-syn; settings: A30P α-syn with 2 CLR01 molecules bound
Procedure, shortened: (§4)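 Protein (10–30 μM) in 20 mM ammonium acetate with test compound at 10–50 μM. Native ESI on a 15T FT-ICR: spray 1–2 kV, capillary exit 100 V, deflector 200 V, funnel 90 V, skimmer 50 V. Complexes isolated with 5–20 m/z notch, then ECD (bias 1 V, pulse 10–50 ms). Fragments deconvoluted at S/N 2. c/z ions assigned at 5 ppm error, with ligand as unlocalized modification.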

WT α-syn [7] = target: T3, WT α-syn (Homo sapiens, UniProt P37840); assay: Native MS of WT α-syn with CLR01; assay type: binding
Procedure, shortened: as §1

phosphorylated α-syn = phosphorylated α-syn (Homo sapiens, UniProt P37840); assay: IM-MS of phosphorylated α-syn with CLR01; settings: 9+ charge state
Procedure, shortened: (§5)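 Acetylated (made as previously described) or phosphorylated α-syn in 20 mM ammonium acetate, mixed 1:1 molar with test compound. Ion mobility–MS run on a quadrupole-IM-TOF: spray 1–2 kV, sampling cone 10–20 V, source offset 20 V. Mobiligrams extracted per charge state over the [M+nH]ⁿ⁺ peak.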

tau protein = settings: IM-MS; cited from earlier work
WT α-syn [8] = target: T3, WT α-syn; assay: IM-MS of WT α-syn with CLR01
Procedure, shortened: as §3

A30P α-syn [9] = target: T2, A30P α-syn; assay: Native MS of A30P α-syn with CLR01; assay type: binding; settings: native solution conditions
Procedure, shortened: as §1

[10] = target: wild type α-syn, acetylated α-syn, and phosphorylated α-syn (Homo sapiens, UniProt P37840); assay: Native MS of equimolar proteoform mixture with equimolar CLR01; assay type: binding; settings: equimolar ratio of CLR01
Procedure, shortened: as §1

acetylated α-syn = acetylated α-syn (Homo sapiens, UniProt P37840); assay: IM-MS of acetylated α-syn with CLR01; settings: 9+ charge state
Procedure, shortened: as §5

A30P α-syn [11] = target: T2, A30P α-syn; assay: IM-MS of A30P α-syn/CLR01 complexes; settings: 8+ and 9+ charge states
Procedure, shortened: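 WT and A30P α-syn (10–30 μM) in 20 mM ammonium acetate, with test compound at 5x molar excess. Read on a quadrupole-IM-TOF instrument: spray 1–2 kV, sampling cone 10–20 V, source offset 20 V. IM spectra taken over the full m/z range. Per-charge-state data extracted over the [M+nH]ⁿ⁺ peak.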

wildtype α-syn = wildtype α-syn (Homo sapiens, UniProt P37840); assay: ECD top-down FT-ICR MS, binding site location on WT α-syn; settings: 13+ charge state, α-syn bound with 2 CLR01 molecules
Procedure, shortened: as §4

α-syn [12] = target: T1, α-syn; settings: IM-MS; cited from earlier work

α-syn bound by Cu2+ (α-syn [1]; 0 CLR01 molecules bound): 65%
number of copper binding events (α-syn [1]; 1:1:3 α-syn:Cu2+:CLR01): 1
Cu2+ binding location [2]: N-terminus
Compound: [Cu+2] [Cu^2+]
ion mobiligram of Cu2+ bound α-syn versus WT form (α-syn/ Cu^2+ complex; no CLR01): early arriving ensembles significantly more abundant

structural effect of Mn2+ binding (α-syn [3]; Mn2+ alone): only slightly compacts
Mn2+ binding location [4]: acidic C-terminal region
number of Mn2+ binding events observed (α-syn [5]; 1:5:3 α-syn:Mn2+:CLR01): up to 5
α-syn bound by Mn2+ (α-syn [5]; CLR01 not bound to the protein): 86%
Compound: [Mn+2] [Mn^2+]

CLR01 in solution bound to the protein (WT α-syn [7]; CLR01 at 5x molar concentration): 63%
number of CLR01 binding events observed (WT α-syn [7]; CLR01 at 5x molar concentration, deconvolved mass spectrum): up to 5
Kd values for the fourth and fifth binding sites (WT α-syn [7]; WT α-syn titrated with CLR01, thought to bind nonspecifically): did not converge well
number of CLR01 molecules bound simultaneously with Cu2+ (α-syn [1]; 1:1:3 α-syn:Cu2+:CLR01): Up to 3
α-syn bound by Cu2+ (α-syn [1]; 3 CLR01 molecules bound): 57%
structural effect when CLR01 and Mn2+ both bind (α-syn [3]; CLR01 and Mn2+ bound): the structure of α-syn is compacted
number of CLR01 binding events observed (α-syn [5]; 1:5:3 α-syn:Mn2+:CLR01): ≤ 4
α-syn bound by Mn2+ (α-syn [5]; 1 CLR01 molecule bound): 89%
α-syn bound by Mn2+ (α-syn [5]; 2 CLR01 molecules bound): 92%
change of ion mobiligram on CLR01 binding (WT α-syn [8]; higher charge states such as 12+): do not show significant shifts
number of CLR01 binding events observed (A30P α-syn [9]): up to 5
total CLR01 bound to the protein (A30P α-syn [9]): 74%
number of CLR01 molecules that bind each proteoform [10]: up to 2
Compound: CLR01
CLR01 binding location (A30P α-syn [6]): K10 and K12 with a possible additional site of binding at K21
change of ion mobiligram on CLR01 binding (phosphorylated α-syn): further increase in abundance of the early arriving ensembles
structural effect of binding on tau protein (tau protein): compacts the structure of tau protein
change of ion mobiligram on CLR01 binding (WT α-syn [8]; 9+ charge state, 1 CLR01 molecule bound): increase in abundance of the early arriving ensemble
change of ion mobiligram on CLR01 binding (α-syn/ Cu^2+ complex; α-syn/Cu2+ complex): further increases the abundance of the early arriving conformers
change of ion mobiligram on CLR01 binding (acetylated α-syn): increase in the abundance of early arriving ensembles
change of ion mobiligram on CLR01 binding (A30P α-syn [11]): early arriving ensembles increase in abundance
binding location of the second CLR01 molecule (wildtype α-syn): K12 with a secondary binding location at K21

Compound: epigallocatechin-3-gallate [EGCG]
structural effect of binding on α-syn (α-syn [12]): promotes compaction of α-syn structure
